Reference: paper PMC3594550 (Bioorganic & medicinal chemistry, 2012)
Where no end group is shown, it is not given here.

Columns and labels:
[1] = biological target: Grb2 SH3C; conditions: read-out: Kd towards Grb2 SH3C; cited from earlier work
[2] = biological target: Grb2 SH3C domain (Homo sapiens, UniProt P62993); experiment: Surface plasmon resonance; assay type: binding; conditions: for SPR classification (binder / non-binder) / SPR observed binding behavior (stoichiometry): 50 and 100 µM compound; for SPR classification (binder / non-binder): cut-off 5 RU at 100 µM (KD ≤ 1 mM); for SPR binding behavior above concentrations of 200 µM: compound > 200 µM; for SPR observed binding behavior (stoichiometry): maximum theoretical response 56 RU for 1:1 binding
Summary of the method: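 Untagged human Grb2 SH3C amine-coupled (EDC/NHS; 100 µM, pH 4.0 acetate) to a CM5 chip at 1500 RU. Compound in HBS-N (10 mM Hepes pH 7.4, 150 mM NaCl) with 5.0% DMSO and 0.01% Tween 20, injected 120 s at 40 µL/min, 25 °C. Double referenced against protein-free cell and buffer blank. DMSO-only and Gab2b peptide (24 µM) controls were run.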

[3] = biological target: Grb2 SH3C – Gab2b peptide interaction (Homo sapiens, UniProt P62993); experiment: Biochemical competition assay; assay type: binding; conditions: for Hill slope of inhibition curve: concentration-response; for competition assay result in words: compound 5 mM
Summary of the method: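 Then 30 min with streptavidin-sepharose beads carrying biotinylated Gab2b peptide; washed with PBS-T. Bound protein read by SDS-PAGE, Coomassie and densitometry, normalised to no-inhibitor control (100%). Sigmoidal inhibition fit by nonlinear regression.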

[4] = biological target: Grb2 SH3C (Homo sapiens, UniProt P62993); experiment: Isothermal titration calorimetry; assay type: binding; conditions: 1 mM compound titrated into 20 µM Grb2 SH3C, 25 °C
Summary of the method: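 Purified Grb2 SH3C (20 µM) in 50 mM Hepes pH 7.5, 50 mM NaCl, 0.5% DMSO, clarified and degassed, 25 °C. Compound (1 mM, same buffer) injected once at 4 µL, then 18 × 15 µL. Heat peaks integrated per mole of compound and plotted against compound:protein molar ratio.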

[5] = Solubility / precipitation observed while handling in the competition assay; assay type: physicochemical

Chain of Grb2 SH3C – Gab2b peptide interaction (P62993 156-215 limits assumed): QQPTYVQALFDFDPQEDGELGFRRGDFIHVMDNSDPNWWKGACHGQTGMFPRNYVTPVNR
Chain of Grb2 SH3C domain (P62993 156-215 limits assumed): as above
Chain of Grb2 SH3C (Homo sapiens, UniProt P62993) (P62993 156-215 limits assumed): as above

Row | SPR classification (binder / non-binder) [2] | SPR observed binding behavior (stoichiometry) [2] | competition assay result in words [3] | Molecule | also measured
1 |  |  |  | 15-mer Gab2 peptide: positive control Gab2b peptide; sequence: IQPPPVNRNLKPDRK-amide (IQPPPVNRNLKPDRK-NH2) | Kd [1]: 3.2 µM
2 | binders |  |  | CC1(C)N=C(N)N=C(N)N1c1cccc(OCc2cccc(N)c2)c1.Cl [compound 1] | 
3 | binders |  |  | CC1(C)N=C(N)N=C(N)N1c1cccc(CCCCc2cccc(N)c2)c1.Cl [compound 3, 1-(3-(4-(3-Aminophenyl)butyl)phenyl)-6,6-dime thyl-1,6-dihydro-1,3,5-triazine-2,4-diamine•HCl] | SPR binding behavior above concentrations of 200 µM [2]: superstoichiometric binding; Hill slope of inhibition curve [3]: −3.1; ITC response [4]: no measurable response above background
4 | binders | superstoichiometric |  | CC1(C)N=C(N)N=C(N)N1c1cccc(/C=C/C=C/c2cccc([N+](=O)[O-])c2)c1.Cl [compound 5, 6,6-Dimethyl-1-(3-((1E,3E)-4-(3-nitrophenyl)buta-1,3-dien-1-yl)phenyl)-1,6-dihydro-1,3,5-triazine-2,4-diamine•HCl] | SPR binding behavior above concentrations of 200 µM [2]: superstoichiometric binding; Hill slope of inhibition curve [3]: −5.0; fold increase in affinity relative to compound 3 ([3]; ratio of apparent IC50 values): 18 fold; ITC response [4]: significant reaction heats
5 | binders | superstoichiometric | no activity | CC1(C)N=C(N)N=C(N)N1c1cccc(OCCOc2cccc(N)c2)c1.Cl [compound 9] | 
6 | no activity |  | no activity | CC1(C)N=C(N)N=C(N)N1c1cc(C(F)(F)F)cc(C(F)(F)F)c1.Cl [compound 11] | 
7 | binders |  |  | CC1(C)N=C(N)N=C(N)N1c1cccc(OCC#N)c1.Cl [compound 41] | SPR binding behavior above concentrations of 200 µM [2]: superstoichiometric binding; inhibition in concentration-response experiment ([3]; dose range up to 20 mM, data not shown): unquantifiably weak inhibition
8 | binders |  |  | CC(=O)c1ccc(/N=N/c2c(N)nc(N)nc2N)cc1 [compound 46] | aqueous solubility [5]: poor aqueous solubility
9 | no activity |  | no activity | Br.CC1(C)N=C(N)N=C(N)N1c1cccc(CO)c1 [compound 47] | 
10 | binders | superstoichiometric |  | Cl.Cl.NC1CCC(NC2CCC(N)CC2)CC1 (centres unmarked) [compound 147] | SPR dissociation [2]: long dissociation time; SPR response relative to the maximum theoretical response [2]: over 10 times; SPR response level ([2]; maximum theoretical response 56 RU): ~600 RU
11 | binders |  |  | Cc1ccc(O)c(C2CC(=O)NC(N)=N2)c1 (centres unmarked) [compound 156] | SPR sensorgram quality [2]: poor sensorgram shape
12 | binders | superstoichiometric | nearly complete inhibition | Cc1ccc(C(/C=C/c2ccccc2)=N/NC(=N)N)cc1.Cl [compound 164] | precipitation during the assay ([5]; competition assay buffer, compound 5 mM): precipitated during the assay
